In article PMC12461606 (RSC Chemical Biology, 2025):

Key:
[1] = system: transgenic line of A. thaliana, modified with a synthetic dicamba monooxygenase from Stenotrophomonas maltophilia; test: Dicamba tolerance trait test, dicamba-tolerant transgenic line; assay type: in vivo, Arabidopsis thaliana; conditions: sprayed at 500 μM, DMOc line
Summary of the method: (§1)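 Wild-type plants or a homozygous dicamba-tolerant transgenic line (DMOc) were sprayed with test compound or the parent acid at 500 μM.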

[2] = system: A. thaliana; test: Herbicidal activity assay on soil-grown A. thaliana; assay type: in vivo, Arabidopsis thaliana; conditions: for pre-emergent inhibition: pre-emergence treatment; for pre-emergent inhibition / post-emergent inhibition: assessed on day 16; for post-emergent inhibition: treatments three and six days after germination
Summary of the method: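 Test compounds were applied to A. thaliana across 125 μM–2 mM, either pre-emergence or post-emergence.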

[3] = system: Wild type A. thaliana (WT); test: Dicamba tolerance trait test, wild type plants; assay type: in vivo, Arabidopsis thaliana; conditions: sprayed at 500 μM
Summary of the method: as §1

[4] = HPLC determination of dicamba formation in water; assay type: physicochemical; conditions: for % Dicamba: integration of dicamba as percentage of all peaks at 220 nm

Row | % Dicamba ([4]; 1 day) | % Dicamba ([4]; 7 days) | % Dicamba ([4]; 28 days) | relative stability to hydrolysis among glucose isomers 1–5 ([4]; HPLC) | Molecule | growth effect on dicamba-tolerant transgenic line [1] | pre-emergent inhibition ([2]; 125 μM) | post-emergent inhibition ([2]; 125 μM) | post-emergent inhibition ([2]; 500 μM) | pre-emergent inhibition ([2]; 1 mM) | growth effect on wild-type [3] | relative post-emergent herbicidal efficacy among conjugates ([2]; post-emergence, comparison between carbohydrate conjugates (Fig. 5))
1 |  |  |  |  | COc1c(Cl)ccc(Cl)c1C(=O)O [Dicamba, 3,6-dichloro-2-methoxybenzoic acid] | no growth symptoms | weak | moderate | strong | strong | herbicidal | 
2 | 0.1% | 0.1% | 0.5% | most stable | 6-O-dicamba-D-glucose [Compound 2] | no growth symptoms |  |  |  |  | herbicidal | most active
